Source: the array DNA melting data of Ke et al. (doi:10.1101/2024.01.08.574731)

What was measured:
[1] = melting temperature; fluorescence melt of hairpins on a sequencing array, two-state fit, raised by 9.35 °C to match UV melts; conditions: sodium 0.088 M
Outline: (§1)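 Bootstrapped two-state fits yielded melting temperature and folding enthalpy for library hairpins. Cy3 fluorescence, with annealed Cy3 and quencher oligos, was imaged on a sequenced MiSeq flow cell in 50 mM Na-HEPES pH 8.0, 25 mM NaCl in 2.5 °C steps up to 60 °C, and normalised to pre-quench Cy3 and to control constructs. Four replicates were combined by inverse variance, and fitted temperatures were raised by 9.35 °C to match UV melts.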

[2] = folding enthalpy; higher = less favourable; fluorescence melt of hairpins on a sequencing array, two-state fit; conditions: sodium 0.088 M
Outline: as §1

Sequence	Tm [1]	folding enthalpy [2]
GCGACGCGAAAGCGCGGC ((..(((....)))..))	55.7 °C	-13.1 kcal/mol
GCGACGCGAAAGCTTGGC ((.(.((....)).).))	37.2 °C	-10.3 kcal/mol
GCGACGGCTCGC ((((....))))	49.5 °C	-13.3 kcal/mol
GCGACGGGAAACCACCGC (((..((....))..)))	40.2 °C	-25.4 kcal/mol
GCGACGGGAAACTGTCGC (((((.(....).)))))	67.6 °C	-35.9 kcal/mol
GCGACGGTTCGC ((((....))))	49.1 °C	-20.1 kcal/mol
GCGACGTTCGC ((((...))))	48 °C	-17.3 kcal/mol
GCGACGTTTCGC ((((....))))	47.8 °C	-17.9 kcal/mol
GCGACTCCGAAAGGACGC (((..(((....))))))	46.7 °C	-25.6 kcal/mol
GCGACTCGAAAGAGACGC (((.(((....))).)))	62.3 °C	-48.5 kcal/mol
GCGACTGATCGC ((((....))))	46.8 °C	-21.9 kcal/mol
GCGACTGGAAACAATCGC ((((.((....)).))))	45.5 °C	-40.4 kcal/mol
GCGACTGGAAACAGTCAC (.(((((....))))).)	48.2 °C	-14.4 kcal/mol
GCGACTTCGAAAGAACGC (((..(((....))))))	36.7 °C	-22.4 kcal/mol
GCGAGAAATCGC ((((....))))	52.5 °C	-21.5 kcal/mol
GCGAGAGAAATCTCGC ((((((....))))))	66.8 °C	-32.3 kcal/mol
GCGAGAGGAAACCCTCGC (((((.(....).)))))	54.1 °C	-27.8 kcal/mol
GCGAGAGGAAACTCCCGC (((.(((....))).)))	48.5 °C	-35.5 kcal/mol
GCGAGAGGAAACTCTTGC ((.((((....)))).))	50 °C	-37 kcal/mol
GCGAGAGTTCGC ((((....))))	47.5 °C	-16.3 kcal/mol
GCGAGATATCGC ((((....))))	56.9 °C	-24.3 kcal/mol
GCGAGATCTCGC ((((....))))	54.1 °C	-35.4 kcal/mol
GCGAGATTCGC ((((...))))	47.7 °C	-17.1 kcal/mol
GCGAGCCGTCGC ((((....))))	52.7 °C	-20 kcal/mol

Sequence	Tm [1]	folding enthalpy [2]
GCGAGCGAAAGCTCACGC ((((((....)))..)))	60.8 °C	-14.8 kcal/mol
GCGAGCGAAAGCTCCCGC ((((((....)))..)))	42.4 °C	-11.6 kcal/mol
GCGAGCGAAAGCTCTCGC ((((((....)))..)))	52.3 °C	-17.4 kcal/mol
GCGAGCGAAAGCTTACGC ((((((....)))..)))	50.7 °C	-20.6 kcal/mol
GCGAGCGAAAGCTTTCGC ((((((....)))..)))	50.3 °C	-13.2 kcal/mol
GCGAGCGCGAAAGCGCGC (((..(((....))))))	59.9 °C	-7.4 kcal/mol
GCGAGCTGTCGC ((((....))))	48.8 °C	-17.8 kcal/mol
GCGAGCTTTCGC ((((....))))	50.5 °C	-19.3 kcal/mol
GCGAGGAAACTCGC (((((....)))))	66.4 °C	-32.6 kcal/mol
GCGAGGACGAAAGTCCGC (((..(((....))))))	56.2 °C	-8.47 kcal/mol
GCGAGGCCTCGC ((((....))))	62.8 °C	-46 kcal/mol
GCGAGGCGAAAGCATAGC ((.(.((....)).).))	55.6 °C	-21.2 kcal/mol
GCGAGGCGAAAGCCCAGC ((..(((....)))..))	63.4 °C	-10.4 kcal/mol
GCGAGGCGAAAGCCGGGC ((..(((....)))..))	65.7 °C	-20.8 kcal/mol
GCGAGGGGAAACCCTTGC ((.((((....)))).))	55.6 °C	-35.8 kcal/mol
GCGAGTATCGC ((((...))))	58.4 °C	-18.7 kcal/mol
GCGAGTATTCGC ((((....))))	57.2 °C	-26.6 kcal/mol
GCGAGTCTTCGC ((((....))))	57.2 °C	-26.2 kcal/mol
GCGAGTGCTCGC ((((....))))	52 °C	-26.2 kcal/mol
GCGAGTTTTCGC ((((....))))	53.3 °C	-16.5 kcal/mol
GCGATAAATCGC ((((....))))	49.8 °C	-19.3 kcal/mol
GCGATAACGAAAGTTCGC (((..(((....))))))	51.1 °C	-28.2 kcal/mol
GCGATACCGAAAGGTCGC (((..(((....))))))	54.3 °C	-29.3 kcal/mol
GCGATACGAAAGTAACGC (((.(((....))).)))	57.9 °C	-41.5 kcal/mol

Sequence	Tm [1]	folding enthalpy [2]
GCGATAGGAAACTATCAC (.(((((....))))).)	35.9 °C	-18.4 kcal/mol
GCGATAGGAAACTGTCGC ((((.((....)).))))	54.5 °C	-50.7 kcal/mol
GCGATATCGAAAGATCGC (((..(((....))))))	50.1 °C	-30.7 kcal/mol
GCGATATTCGC ((((...))))	51.9 °C	-17.2 kcal/mol
GCGATCCTTCGC ((((....))))	53.7 °C	-24.6 kcal/mol
GCGATCGAAAGATGCGC ((((((....))).)))	53.6 °C	-27.8 kcal/mol
GCGATCTATCGC ((((....))))	55.5 °C	-31 kcal/mol
GCGATCTTTCGC ((((....))))	51.4 °C	-27.5 kcal/mol
GCGATGAAAATCGC (((((....)))))	61.6 °C	-31.7 kcal/mol
GCGATGAATCGC ((((....))))	52.4 °C	-26.2 kcal/mol
GCGATGCGAAAGCAAGGC ((..(((....)))..))	42.3 °C	-17.2 kcal/mol
GCGATGCGAAAGCACTGC ((..(((....)))..))	45.2 °C	-19.1 kcal/mol
GCGATGCGAAAGCATAGC ((.((((....)))).))	66.7 °C	-31.1 kcal/mol
GCGATGCTTCGC ((((....))))	62.3 °C	-20.2 kcal/mol
GCGATGGATCGC ((((....))))	52.8 °C	-22.8 kcal/mol
GCGATGGCGAAAGCCCGC (((..(((....))))))	56.5 °C	-18.4 kcal/mol
GCGATGGGAAACCACCGC (((.(((....))).)))	51.1 °C	-48.5 kcal/mol
GCGATGGGAAACCATTGC ((.((((....)))).))	52.5 °C	-49.3 kcal/mol
GCGATGGGAAACCGTTGC ((.(.((....)).).))	42.7 °C	-28.8 kcal/mol
GCGATTATCGC ((((...))))	49 °C	-20.9 kcal/mol
GCGATTATTCGC ((((....))))	52.4 °C	-25.1 kcal/mol
GCGATTCCGAAAGGACGC (((..(((....))))))	46 °C	-26.3 kcal/mol
GCGATTGGAAACAATTGC ((.((((....)))).))	49.7 °C	-35.4 kcal/mol
GCGATTGGTCGC ((((....))))	52.1 °C	-23.4 kcal/mol

Sequence	Tm [1]	folding enthalpy [2]
GCGATTGTTCGC ((((....))))	51.6 °C	-24.5 kcal/mol
GCGCAAGGAAACCTGCAC (.(((.(....).))).)	29.3 °C	-17 kcal/mol
GCGCAAGGAAACCTGCGC (((((.(....).)))))	62.4 °C	-41.7 kcal/mol
GCGCAAGGAAACTCACGC (((..((....))..)))	28.4 °C	-15 kcal/mol
GCGCAAGGAAACTCGCAC (.((.((....)).)).)	27.2 °C	-13.1 kcal/mol
GCGCAAGGAAACTTACGC (((.(((....))).)))	46 °C	-30.6 kcal/mol
GCGCACCCGAAAGGGCGC (((..(((....))))))	67 °C	-20.5 kcal/mol
GCGCACGAAAGTGCACGC ((((((....)))..)))	61.1 °C	-14.6 kcal/mol
GCGCACGAAAGTGGTCGC ((((((....)))..)))	53.4 °C	-13.8 kcal/mol
GCGCACGGAAACACGCGC ((((..(....)..))))	51.6 °C	-32.9 kcal/mol
GCGCACGGAAACGCACGC (((..((....))..)))	42.2 °C	-31.2 kcal/mol
GCGCACGGAAACGTGTGC ((.((((....)))).))	67.7 °C	-41 kcal/mol
GCGCAGACGAAAGTCCGC (((..(((....))))))	52.4 °C	-25 kcal/mol
GCGCAGCGAAAGCAGAGC ((.(.((....)).).))	54.6 °C	-15.7 kcal/mol
GCGCAGCGAAAGCTAAGC ((..(((....)))..))	58.4 °C	-17.7 kcal/mol
GCGCAGCGAAAGCTACGC (((.(((....))).)))	53.5 °C	-35 kcal/mol
GCGCAGTCGAAAGACCGC (((..(((....))))))	52.8 °C	-26.1 kcal/mol
GCGCATACGAAAGTACGC (((..(((....))))))	44.9 °C	-22.7 kcal/mol
GCGCATCGAAAGATTCGC (((.(((....))).)))	52.2 °C	-38.9 kcal/mol
GCGCATTCGAAAGAACGC (((..(((....))))))	41.4 °C	-18.8 kcal/mol
GCGCCAACGAAAGTTCGC (((..(((....))))))	43.5 °C	-24.3 kcal/mol
GCGCCACGAAAGTGCCGC (((.(((....))).)))	56.3 °C	-26.9 kcal/mol
GCGCCCCGAAAGGGTCGC (((.(((....))).)))	68 °C	-45.8 kcal/mol
GCGCCCGAAAGGGGACGC ((((((....)))..)))	62.2 °C	-19.6 kcal/mol
